# MEX-5 binding: C. elegans MEX-5 TCR-2 RNA binding activity | actives 0.38% (n = 300,000) | activity score (negative = inhibition of binding), % at 10 µM | Q9XUB2 | MEX-5/FITC-TCR2 RNA binding, fluorescence polarization; active compounds read low;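 active = inhibition past about -25% in most replicates, and total fluorescence under double the plate's negative control median, limit read from the data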;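 also: 0% = DMSO and -100% = 5 µM competing unlabeled TCR2 RNA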
# RanGTP-Imp inh: inhibitors of RanGTP-importin-beta interaction, primary screen, biochemical, FRET, CFP-Ran, YFP-importin-beta, homogeneous. inhibition, % (concentration not given with the values). AID 2216. cell-free CFP-Ran/YFP-importin-beta FRET ratio. actives 1.1% (n = 300,000);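 active = more than half of the replicate wells show a fall in the fluorescence ratio signal beyond about 16%, limit read from the data, passing the limit was not always enough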;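 also: 0% = DMSO wells and 100% = Ran loaded with GDP instead of GTP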
# Runt-SMMHC FRET: Runt domain-CBFb-SMMHC interaction inhibition; Cerulean-Runt/Venus-CBFb-SMMHC FRET ratio 530/480, 1 h; inhibition, % at 20 µM; actives 0.74% (n = 220,000);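 active = mean inhibition across duplicate retests at 20 µM reaching about 50%, limit read from the data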;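 also: 0% = DMSO wells and 100% = wells with excess untagged CBFb-SMMHC; inhibitors lower the FRET ratio by blocking Runt binding to CBFb-SMMHC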
# KLK7 zymogen act: activators of human kallikrein-7 zymogen | P49862 | purified proKLK7, EDANS-DABCYL substrate fluorescence; 100% is mature enzyme control, 0% vehicle | activation, % at 7 µM | actives 0.9% (n = 370,000) | AID 652039;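 active = activation above the mean of all tested compounds plus 3 SD, computed per campaign excluding outliers beyond control limits, cut at about 13% in these data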
# Target sequence (P49862 whole entry, looked up): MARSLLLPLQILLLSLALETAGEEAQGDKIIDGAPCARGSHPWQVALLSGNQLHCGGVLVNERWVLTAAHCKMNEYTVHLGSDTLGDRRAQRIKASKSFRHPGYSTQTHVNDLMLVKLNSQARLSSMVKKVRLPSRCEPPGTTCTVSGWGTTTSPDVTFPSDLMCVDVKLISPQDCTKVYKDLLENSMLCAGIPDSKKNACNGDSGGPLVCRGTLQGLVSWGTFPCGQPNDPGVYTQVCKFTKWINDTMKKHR
# Runt-CBFb FRET: Runt domain-CBFb interaction inhibition; Q01196+Q13951; actives 0.46% (n = 220,000); Cerulean-Runt/Venus-CBFb FRET ratio 530/480, 1 h; inhibition, % at 20 µM;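 active = inhibition over about 50% at 20 µM in the single-dose screen, limit read from the data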;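 also: 0% = DMSO wells and 100% = excess unlabeled CBFb competitor control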
#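 test system = Cerulean-tagged RUNX1 Runt domain (FRET donor) fusion protein | reagent = Venus-CBFb binding partner, 100 nM | incubation = protein complex preformed 1 h, compound exposure 1 h, room temperature, dark | detection = FRET fluorescence | read-out basis = loss of energy transfer signal | controls = 5 µM unlabeled CBFb as full-inhibition high control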
# YIC FRET counter: counter-screen YIC FRET for RanGTP-importin-beta inhibitors | shares compounds with RanGTP-Imp inh | Purified YIC probe, intramolecular FRET ratio YFP/CFP | IC50, µM | actives 40% (n = 1,000);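 active = fitted half-maximal inhibitory concentration no more than tenfold above the top dose tested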
# * hit, by the source's call; ? = inconclusive; nt = no result shown. Most compounds without a hit are left out; they make up all but 2.1% or so of the library.
SMILES,MEX-5 binding,RanGTP-Imp inh,Runt-SMMHC FRET,KLK7 zymogen act,Runt-CBFb FRET,YIC FRET counter
N#C/C(=C/c1ccc(O)c(O)c1)c1nc2ccccc2[nH]1,?,39*,nt,3,nt,3.9*
Cc1ccc(OCC(=O)N2CCC3(CC2)CC(=O)c2ccccc2O3)cc1,0,2,nt,1,nt,nt
Cc1cc2c(c(=O)n1C1CC1)C(c1cccc(Cl)c1)C(C#N)=C(N)O2 (centres undefined),-2,20*,3,0,6,>50
Cc1cccc(OCCCC(=O)NNC(=O)c2ccccn2)c1,nt,nt,nt,0,nt,nt
COc1c2ccccc2nc2ccccc12,0,41*,nt,7,nt,14*
FCCCOc1ccc(-c2ccnc3ncnn23)cc1,-2,-4,-1,3,1,nt
CCn1cc(C(=O)NCC2CCCO2)c2cc(OC)c(OC)cc2c1=O (centres undefined),2,-5,2,0,-2,nt
COCc1cc(CN2CCN(C)CC2)c(O)c2ncccc12,-13,26*,-14,0,0,>50
CC(=O)c1ccc(Nc2nc(C(C)N)cs2)cc1 (centres undefined),nt,nt,nt,1,nt,nt
CCN1CCc2c(sc(N)c2C#N)C1,-8,34*,110*,0,43,18*
OC(c1ccccc1)c1ccncc1 (centres undefined),1,1,nt,0,nt,nt
COc1ccc(-n2c(C)cc(/C=C3/SC(=S)N(C)C3=O)c2C)cc1,-5,23*,-51,0,-7,>50
Cc1ccc(NC(=O)Cn2nc(C(F)(F)F)c3c2CCC3)cc1,-1,22*,3,0,0,>50
Fc1ccc(N/N=C/C=C/c2ccccc2)c(F)c1,1,20*,1,-1,1,>50
CCOC(=O)N1CCN(C(=O)CCN2C(=O)/C(=C\c3ccc(OC)c(OC)c3)SC2=S)CC1,nt,nt,nt,-1,nt,nt
CCOC(=O)/C(C#N)=C/c1ccc(N2CCN(C)CC2)cc1,5,20*,35,0,10,16*
C=CCN1C=CC(=CC=C(C#N)C#N)C=C1,?,21*,-50,0,-26,17*
O=C(CN1C2CCCC1CC(NC(=O)c1ccco1)C2)Nc1ccccc1C(F)(F)F (centres undefined),2,17*,2,1,-8,>50
Cc1cccc(Oc2nc(-c3cccc([N+](=O)[O-])c3)nc3ccccc23)c1C,-5,21*,2,0,2,>50
Cc1cccc(-n2c(C)cc(/C=C3\C(=N)N4N=C(CC(C)C)SC4=NC3=O)c2C)c1,0,26*,9,-1,-22,>50
Cc1cccc(C)c1OCC(=O)NNC(=O)CCNC(=O)c1ccco1,0,-2,nt,0,nt,nt
Cc1cc(NCCN(C)C)n2nc(-c3cccs3)cc2n1,-1,17*,7,5,4,24*
c1ccc2c(c1)nc(NCC1CCCO1)c1nnnn12 (centres undefined),4,23*,28,4,18,28*
O=C1C=C(Nc2ccc(Cl)cc2Cl)CC(c2ccco2)C1 (centres undefined),0,24*,3,0,1,>50
CCOC(=O)C1(C(=O)OCC)Cc2c([nH]c3ccccc23)[C@]2(N1)C(=O)N(C)c1ccc(Br)cc12,nt,nt,nt,1,nt,nt
SMILES,MEX-5 binding,RanGTP-Imp inh,Runt-SMMHC FRET,KLK7 zymogen act,Runt-CBFb FRET,YIC FRET counter
COc1ccc(Nc2nc(NCc3cccs3)nc3ccsc23)cc1OC,nt,nt,nt,0,nt,nt
Cn1cc(C(=O)C(=O)N2CCCCC2)c2ccccc21,nt,nt,nt,-1,nt,nt
O=C(CNS(=O)(=O)c1ccc(Br)s1)N1CCN(c2ccc(F)cc2)CC1,0,0,nt,1,nt,nt
CC1(C)CC(=O)C/C(=N\NC(=O)Cc2ccccc2)C1,-10,26*,1,1,3,>50
CC(OC(=O)Cn1[nH]c(=O)c2ccccc2c1=O)C(=O)Nc1ccc(Cl)cn1 (centres undefined),nt,nt,nt,0,nt,nt
O=C(CSCC(=O)NC1CC1)Nc1ccccc1,2,40*,-1,0,-1,>50

# Compound activity: PubChem BioAssay, several laboratories
